{"source": "ChEMBL document CHEMBL4033782", "about": "“Structural Modification of Natural Product Tanshinone I Leading to Discovery of Novel Nitrogen-Enriched Derivatives with Enhanced Anticancer Profile and Improved Drug-like Properties” (J Med Chem, 2018)", "key": {"[1]": {"test_system": "HCT-116", "assay": "Induction of apoptosis in human HCT116 cells pretreated with Z-VAD-FMK pan-caspase inhibitor for 1 hr assessed as cleavage of PARP at 2 uM after 48 hrs by Western blot analysis", "type": "functional, cell-based", "how_it_was_run": "(§1)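 HCT116 cells, with or without a 1 h pretreatment with 20 μM Z-VAD-FMK, exposed for 48 h. Lysed on ice in Hepes/NaCl/Triton X-100 buffer with protease/phosphatase inhibitors and clarified at 12,000×g. Equal protein run by SDS-PAGE, blotted to nitrocellulose, probed overnight at 4 °C for PARP, caspase 3, caspase 7 and β-actin. HRP secondaries, ECL detection.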"}, "[2]": {"test_system": "KB", "assay": "Antiproliferative activity against human KB cells after 72 hrs by sulforhodamine B assay", "type": "functional, cell-based", "how_it_was_run": "(§2)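 Cells grown in ATCC-specified medium with 10% heat-inactivated FBS, penicillin/streptomycin and 10 mM Hepes, at 37 °C under 5% CO2. Seeded, cultured overnight, then exposed to gradient concentrations for 72 h. Growth read by SRB staining; inhibition % = [1−(A450 treated/A450 control)]×100. IC50 obtained by the Logit method from independent experiments.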"}, "[3]": {"test_system": "Liver", "assay": "Intrinsic clearance in rat liver microsomes assessed per mg protein up to 60 mins by LC-MS/MS analysis", "type": "ADME, microsome", "details": "1 h", "how_it_was_run": "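Liver microsomes (0.33 mg/mL protein) in 0.1 M Tris/HCl pH 7.4 with 5 mM MgCl2, 1 mM NADPH, compound at 0.1 μM final (0.01% DMSO, 0.005% BSA), 37 °C; samples at 0, 7, 17, 30, 60 min quenched in methanol, centrifuged, LC-MS/MS; T1/2 and Clint per g protein derived.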"}, "[4]": {"assay": "Oral bioavailability in Sprague-Dawley rat at 3.90 mg/kg by LC-ESI-MS/MS analysis", "type": "ADME, organism-based", "details": "in vivo, 3.9 mg/kg"}, "[5]": {"test_system": "HCT-116", "assay": "Induction of apoptosis in human HCT116 cells assessed as cleavage of PARP at 2 uM after 48 hrs by Western blot analysis", "type": "functional, cell-based", "how_it_was_run": "as §1"}, "[6]": {"assay": "Half life in Sprague-Dawley rat at 3.90 mg/kg, po by LC-ESI-MS/MS analysis", "type": "ADME, organism-based", "details": "in vivo, 3.9 mg/kg"}, "[7]": {"test_system": "Liver", "assay": "Half life in mouse liver microsomes at 0.1 uM up to 60 mins by LC-MS/MS analysis", "type": "ADME, microsome", "details": "microsomes, 1 h, 0.1 µM", "how_it_was_run": "(§3)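 Compound at 0.1 μM final (0.01% DMSO, 0.005% BSA) incubated at 37 °C with human, rat or mouse liver microsomes (0.33 mg/mL protein) in 0.1 M Tris/HCl pH 7.4, with 5 mM MgCl2 and 1 mM NADPH. Samples taken at 0, 7, 17, 30 and 60 min, quenched by methanol precipitation, centrifuged, and parent measured by LC-MS/MS. T1/2 and Clint derived.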"}, "[8]": {"assay": "Antiproliferative activity against human KB/VCR cells after 72 hrs by sulforhodamine B assay", "type": "functional, cell-based", "how_it_was_run": "as §2"}, "[9]": {"test_system": "HCT-116", "assay": "Induction of apoptosis in human HCT116 cells pretreated with Z-VAD-FMK pan-caspase inhibitor for 1 hr assessed as late apoptotic cells at 2 uM after 48 hrs by Annexin V-FITC/propidium iodide staining-based FACS analysis (reference value: 3.15%)", "type": "functional", "design": "scale not given: the % may be the effect or the level left"}, "[10]": {"assay": "Half life in rat liver microsomes at 0.1 uM up to 60 mins by LC-MS/MS analysis", "type": "ADME, microsome", "how_it_was_run": "as §3"}, "[11]": {"test_system": "HCT-116", "assay": "Induction of apoptosis in human HCT116 cells pretreated with Z-VAD-FMK pan-caspase inhibitor for 1 hr assessed as activation of caspase 3/7 at 2 uM after 48 hrs by Western blot analysis", "type": "functional, cell-based", "how_it_was_run": "as §1"}, "[12]": {"test_system": "Liver", "assay": "Intrinsic clearance in human liver microsomes assessed as per mg protein up to 60 mins by LC-MS/MS analysis", "type": "ADME, microsome", "details": "1 h", "how_it_was_run": "as §3"}, "[13]": {"test_system": "HCT-116", "assay": "Induction of apoptosis in human HCT116 cells assessed as early apoptotic cells at 2 uM after 48 hrs by Annexin V-FITC/propidium iodide staining-based FACS analysis (reference value: 2.35%)", "type": "functional"}, "[14]": {"test_system": "HCT-116", "assay": "Induction of apoptosis in human HCT116 cells assessed as late apoptotic cells at 2 uM after 48 hrs by Annexin V-FITC/propidium iodide staining-based FACS analysis (reference value: 5.74%)", "type": "functional"}, "[15]": {"test_system": "HCT-116", "assay": "Induction of apoptosis in human HCT116 cells assessed as activation of caspase 3/7 at 2 uM after 48 hrs by Western blot analysis", "type": "functional, cell-based", "how_it_was_run": "as §1"}, "[16]": {"test_system": "HCT-116", "assay": "Induction of apoptosis in human HCT116 cells assessed as activation of caspase 3/7 at 1.0 to 4.0 uM after 24 hrs by Caspase-Glo 3/7 assay"}, "[17]": {"test_system": "Liver", "assay": "Intrinsic clearance in mouse liver microsomes assessed per mg protein up to 60 mins by LC-MS/MS analysis", "type": "ADME, microsome", "details": "1 h", "how_it_was_run": "as §3"}, "[18]": {"assay": "Half life in human liver microsomes at 0.1 uM up to 60 mins by LC-MS/MS analysis", "type": "ADME, microsome", "how_it_was_run": "as §3"}, "[19]": {"test_system": "HCT-116", "assay": "Induction of apoptosis in human HCT116 cells pretreated with Z-VAD-FMK pan-caspase inhibitor for 1 hr assessed as early apoptotic cells at 2 uM after 48 hrs by Annexin V-FITC/propidium iodide staining-based FACS analysis (reference value: 1.34%)", "type": "functional", "design": "scale not given: the % may be the effect or the level left"}, "[20]": {"assay": "Aqueous solubility of the compound by HPLC method", "type": "physicochemical", "details": "buffer", "how_it_was_run": "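Solubility determined by an HPLC method, with one-point calibration against standards of known concentration. Mean ± SD of at least three independent experiments.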"}}, "note": "Calls of active or inactive are those of the source. The rule behind the calls is not given here."}
{"compound": "Cc1coc2c1C(=O)C(=O)c1c-2ccc2c(C)cccc12", "note": "[TANSHINONE I]", "values": [{"measurement": "Activity", "setting": "[1]", "value": "inactive"}, {"measurement": "IC50", "setting": "[2]", "value": 5.87, "unit": "µM"}, {"measurement": "intrinsic clearance", "setting": "[3]", "value": 836, "unit": "mL/min/g"}, {"measurement": "bioavailability", "setting": "[4]", "value": 0, "unit": "%"}, {"measurement": "Activity", "setting": "[5]", "value": "inactive"}, {"measurement": "half-life", "setting": "[6]", "value": 10.2, "unit": "min"}, {"measurement": "t1/2", "setting": "[7]", "value": "Nd(Unstable)"}, {"measurement": "IC50", "setting": "[8]", "value": 4.4, "unit": "µM"}, {"measurement": "Activity", "setting": "[9]", "value": 7.11, "unit": "%"}, {"measurement": "half-life at 0.1 µM", "setting": "[10]", "value": 2.51, "unit": "min"}, {"measurement": "Activity", "setting": "[11]", "value": "inactive"}, {"measurement": "intrinsic clearance", "setting": "[12]", "value": 325, "unit": "mL/min/g"}, {"measurement": "Activity", "setting": "[13]", "value": 3.81, "unit": "%"}, {"measurement": "Activity", "setting": "[14]", "value": 5.46, "unit": "%"}, {"measurement": "Activity", "setting": "[15]", "value": "inactive"}, {"measurement": "Activity", "setting": "[16]", "value": "inactive"}, {"measurement": "intrinsic clearance", "setting": "[17]", "value": "Nd(Unstable)"}, {"measurement": "half-life at 0.1 µM", "setting": "[18]", "value": 6.45, "unit": "min"}, {"measurement": "Activity", "setting": "[19]", "value": 4.24, "unit": "%"}, {"measurement": "solubility", "setting": "[20]", "value": "< 0.1", "unit": "µg/mL"}]}
